Shown are actives, neighbours in structure and some others; about 1.1% of the full set was active somewhere.
RBBP9 inhibitor – blocks human serine hydrolase RBBP9 | recombinant RBBP9, FP-Rh probe fluorescence polarization | 220,000 tested, 0.2% active | inhibition, % at 7.94 µM;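 active = inhibition above the campaign mean of all tested compounds plus 3 SD, cut at about 14% in these data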;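 also: plate controls were DMSO wells with RBBP9 for no effect and wells lacking RBBP9 protein for full effect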
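Measured by: FP readout at 525/598 nm; material: recombinant human RBBP9; also added: Serine-hydrolase probe FP-Rh, 375 nM pre-mixing; medium: Tris buffer pH 8.0, NaCl, Pluronic; replication: one well per compound; doses: one concentration, 7.94 µM nominal, 0.794% DMSO; timing: preincubation 30 min plus labeling 45 min at 25 °C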
m-calpain inh – blocks pig calpain II enzyme activity; purified calpain II, fluorogenic peptide substrate, 30 min; inhibition, % at 16 µM; 220,000 tested, 0.37% active; AID 1236;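 active = inhibition above about 50%, limit read from the data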
Furin inh – human furin inhibition; P09958; purified furin, fluorogenic substrate cleavage; inhibition, % at 20 µM or 30 µM; 220,000 tested, 0.061% active; AID 463115; in the data active = inhibition above about 25%
p47phox inh – p47phox (human) inhibition; P14598; p47phox/p22phox peptide binding, fluorescence polarization, 2 h; inhibition, % at 24.7 µM; 220,000 tested, 0.53% active;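 active = inhibition above about 30%, limit read from the data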;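 also: 0% = p47phox with labelled peptide and 100% = labelled peptide alone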
Target sequence (P14598 whole entry, looked up): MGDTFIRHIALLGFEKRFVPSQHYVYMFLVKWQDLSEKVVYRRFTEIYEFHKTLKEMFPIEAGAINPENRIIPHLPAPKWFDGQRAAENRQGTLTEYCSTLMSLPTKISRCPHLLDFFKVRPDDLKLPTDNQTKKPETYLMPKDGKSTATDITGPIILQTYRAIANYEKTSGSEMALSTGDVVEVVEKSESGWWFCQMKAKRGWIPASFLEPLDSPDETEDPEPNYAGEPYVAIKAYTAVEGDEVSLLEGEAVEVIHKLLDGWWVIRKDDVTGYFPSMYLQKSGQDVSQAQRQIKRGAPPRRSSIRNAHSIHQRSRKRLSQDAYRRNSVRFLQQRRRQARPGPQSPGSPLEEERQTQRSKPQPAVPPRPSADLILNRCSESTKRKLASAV
* = called active by the depositor.

Screening CCN(CC)S(=O)(=O)c1ccc(NC(=O)c2ccc(Sc3nncn3C)c([N+](=O)[O-])c2)cc1 returned RBBP9 inhibitor -2, m-calpain inh 10, Furin inh -9 and p47phox inh -4.
For O=C(COc1ccc([N+](=O)[O-])cc1)Nc1ccc(C(=O)Nc2ccccc2C(=O)O)cc1 the results were RBBP9 inhibitor -8, m-calpain inh -1, Furin inh -11 and p47phox inh 48*.
CN(C)c1ccc(/C=C(\C#N)C(=O)c2ccccc2)cc1 was read as RBBP9 inhibitor -11, m-calpain inh 4, Furin inh -13 and p47phox inh 52*.
For CCS(=O)(=O)c1ccc(Sc2nncn2C)c([N+](=O)[O-])c1 the results were RBBP9 inhibitor 5, m-calpain inh -15, Furin inh -5 and p47phox inh 124*.
For COc1ccc(C(NC(C)=O)c2cc(Cl)c3cccnc3c2O)cc1OC (stereo not drawn) the results were RBBP9 inhibitor -4, m-calpain inh -36, Furin inh -15 and p47phox inh -13.
For Cc1ccc(CNC(=O)c2oc3ccc(S(=O)(=O)N4CCOCC4)cc3c2C)cc1 the results were RBBP9 inhibitor -3, m-calpain inh 57*, Furin inh -14 and p47phox inh -12.
Screening NS(=O)(=O)c1ccc(CCNCc2cc(Br)ccc2OCc2ccccc2F)cc1 returned RBBP9 inhibitor -5, m-calpain inh 53*, Furin inh -25 and p47phox inh -4.
`COC(=O)c1[nH]c2ccccc2c1NC(=O)CN1CCCCCC1` gave RBBP9 inhibitor -7, m-calpain inh 0, Furin inh -24 and p47phox inh 7.
For CN1COc2ccc3ccccc3c2C1 the results were RBBP9 inhibitor 3, m-calpain inh -11, Furin inh -19 and p47phox inh -3.
CCCC1Cc2c(sc(NC(=S)NC(=O)c3ccccc3)c2C#N)CO1 (stereo not drawn) was read as RBBP9 inhibitor -8, m-calpain inh 53*, Furin inh -16 and p47phox inh -1.
For c1ccc(-c2nc(NCc3cccnc3)c3ccccc3n2)cc1 the results were RBBP9 inhibitor 0, m-calpain inh 20, Furin inh -20 and p47phox inh -14.
For COc1cc(C(=O)NC(=S)Nc2ccc3oc(=O)ccc3c2)cc(OC)c1OC the results were RBBP9 inhibitor -6, m-calpain inh 19, Furin inh -22 and p47phox inh 1.
`Cc1ccc(-c2cc(C(=O)Nc3sc4c(c3C(=O)NCc3ccco3)CCC4)[nH]n2)c(O)c1` gave RBBP9 inhibitor -5, m-calpain inh -226, Furin inh -26 and p47phox inh -9.
`Cc1cc(SCC(=O)OCC(=O)c2c(N)n(C)c(=O)n(C)c2=O)c(C)cc1Br` gave RBBP9 inhibitor 1, m-calpain inh 3, Furin inh -25 and p47phox inh -5.
`CN1CCc2nc(SCC(=O)Nc3ccc(F)cc3)c(C#N)cc2C1` gave RBBP9 inhibitor -5, m-calpain inh 2, Furin inh -22 and p47phox inh 37*.
COc1ccc(N2C(=O)N(Cc3cccc(F)c3)c3ccccc3S2(=O)=O)cc1 was read as RBBP9 inhibitor -14, m-calpain inh 63*, Furin inh -15 and p47phox inh 1.
For COC(=O)COc1ccc(S(=O)(=O)NCC2CCCO2)cc1Cl (stereo not drawn) the results were RBBP9 inhibitor 2, m-calpain inh -15, Furin inh 31* and p47phox inh -3.
`O=C(COc1ccc(Cl)cc1Cl)NC(=O)N1CCOCC1` gave RBBP9 inhibitor 2, m-calpain inh -28, Furin inh 36* and p47phox inh 7.
For N#C/C(=C\c1ccc(OCc2cccc(C(=O)O)c2)cc1)C(=O)NCc1ccco1 the results were RBBP9 inhibitor -1, m-calpain inh -1, Furin inh -7 and p47phox inh -21.
Screening S=C(NCc1ccco1)N/N=C/c1ccccc1Cl returned RBBP9 inhibitor -8, m-calpain inh 46, Furin inh -14 and p47phox inh -3.
Screening O=c1c(Cc2c(F)cccc2Cl)c(O)ccn1CCc1ccccn1 returned RBBP9 inhibitor -9, m-calpain inh -4, Furin inh -21 and p47phox inh -4.
For N#CC(C#N)=c1ccc2c(c1)NC1(CCCCC1)N=2 the results were RBBP9 inhibitor -4, m-calpain inh -8, Furin inh -6 and p47phox inh 132*.
`Nn1c(Cc2cccc3ccccc23)nnc1SCc1ccc(Cl)c(Cl)c1` gave RBBP9 inhibitor -11, m-calpain inh 55*, Furin inh -28 and p47phox inh -22.
Screening COc1ccc(/C(N)=N/OC(=O)Cc2ccccc2[N+](=O)[O-])cc1 returned RBBP9 inhibitor -3, m-calpain inh 57*, Furin inh -31 and p47phox inh -6.
CCCc1cc(NCCCO)n2c(nc3ccccc32)c1C#N was read as RBBP9 inhibitor -11, m-calpain inh -301, Furin inh -73 and p47phox inh 4.
Screening COc1cc(/C=C2\SC(=O)N(CCN)C2=O)ccc1OS(=O)(=O)c1cc(C)ccc1C returned RBBP9 inhibitor 3, m-calpain inh -34, Furin inh -2 and p47phox inh 72*.
For CC(Cn1nnc2ccccc21)C(=O)O (stereo not drawn) the results were RBBP9 inhibitor 0, m-calpain inh 5, Furin inh -19 and p47phox inh 0.
For COc1cccc(C(=O)NC(=S)Nc2ccc3oc(=O)ccc3c2)c1 the results were RBBP9 inhibitor -7, m-calpain inh 10, Furin inh -17 and p47phox inh 37*.
`Cc1c(N=C/C=C2\N(C)c3ccccc3C2(C)C)c(=O)n(-c2ccccc2)n1C` gave RBBP9 inhibitor -5, m-calpain inh 24, Furin inh 0 and p47phox inh -13.
CN(C)c1ccc(/C=c2\sc3nc(-c4ccccc4)nn3c2=O)cc1 was read as RBBP9 inhibitor -3, m-calpain inh -23, Furin inh -21 and p47phox inh 42*.
`Cn1c(=O)oc2cc(S(=O)(=O)Nc3ccc4c(c3)OCO4)ccc21` gave RBBP9 inhibitor 3, m-calpain inh -31, Furin inh -14 and p47phox inh -7.
Cc1cc(C)c(S(=O)(=O)/N=C2/C=C(Sc3ncn[nH]3)C(=O)c3ccccc32)cc1C was read as RBBP9 inhibitor 8, m-calpain inh -23, Furin inh -8 and p47phox inh 54*.
CC1(C)CC(NC(=S)NCc2ccc3c(c2)OCO3)CC(C)(C)N1 was read as RBBP9 inhibitor -3, m-calpain inh 8, Furin inh -24 and p47phox inh -6.
CC(C)CC1=NN(C(=O)c2ccco2)C(O)(C(F)(F)F)C1 (stereo not drawn) was read as RBBP9 inhibitor 1, m-calpain inh 10 and Furin inh -25.
CC(=O)Nc1ccc(C(=O)c2ccccc2)cc1 was read as RBBP9 inhibitor -12, m-calpain inh 2, Furin inh -7 and p47phox inh -12.
